Autophagy mod = modulators of autophagy; MEF GFP-LC3 puncta imaging; test concentration mostly 10 µM; calls only at 10 µM (by protocol); 0.98% of 190,000 active; AID 463193;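 active = percentage of spot-positive cells more than 3 SD above its plate mean, without a fluorescence outlier flag or 80% toxicity; inconclusive = no clear call, values can overlap the other calls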
Dynein transport = blocks dynein driven cargo transport along microtubules. 0.47% of 220,000 active. z-score, hits read low. 3617.4 mouse cells, GR-EGFP nuclear translocation imaging; test concentration mostly 20 µM; stimulated with dexamethasone, 1 µM; active compounds read low;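 active = plate z-score of nuclear minus cytoplasmic receptor signal below a set negative limit, without overly bright fluorescence or cell loss, cut at about -3.5 in these data, passing the limit was not always enough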;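 note: z-score of nuclear minus cytoplasmic ring GR-EGFP intensity difference per well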
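medium = tetracycline-free induction medium containing charcoal-stripped FBS | probe or stimulus = dexamethasone, 1.0 µM final | timing = 48 h induction, then 1 h compound, then 30 min agonist, 37 °C | detection = automated 10x imaging of fixed Hoechst-stained cells | read-out basis = nuclear versus cytoplasmic GR-EGFP signal, averaged per well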
ROMK mod = modulators of human ROMK potassium channel; 2% of 130,000 active; B-score at 10 µM; Tet-inducible ROMK, thallium flux fluorescence; actives lie on both sides;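 active = signal ratio slope over the read window, or its plate-corrected B-score, at least 3 SD from the plate mean, either direction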;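 note: B-score of the F/F0 ratio slope over 7 to 12 s after thallium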
Target sequence (P48048 whole entry, looked up): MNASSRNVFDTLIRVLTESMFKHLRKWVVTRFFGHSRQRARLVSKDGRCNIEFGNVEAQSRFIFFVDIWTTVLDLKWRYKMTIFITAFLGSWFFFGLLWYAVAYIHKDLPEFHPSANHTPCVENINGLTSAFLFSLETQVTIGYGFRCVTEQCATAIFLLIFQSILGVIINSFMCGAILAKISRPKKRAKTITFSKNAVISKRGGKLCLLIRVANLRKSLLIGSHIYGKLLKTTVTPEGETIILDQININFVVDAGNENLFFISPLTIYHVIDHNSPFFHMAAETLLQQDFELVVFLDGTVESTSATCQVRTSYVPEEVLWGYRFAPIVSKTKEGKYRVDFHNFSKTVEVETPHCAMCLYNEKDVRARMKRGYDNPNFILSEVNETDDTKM
Cl transport mod = KCC2 (human) Cl- transport modulation | Q9H2X9 | KCC2 cells, thallium flux FluoZin-2 fluorescence | B-score of Tl+ flux slope (higher = more flux/activation; lower = inhibition) at 10 µM | 2.2% of 190,000 active;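 active = thallium flux slope and its plate-corrected score both differing from the plate sample mean at a set confidence after two filtering rounds, in either direction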;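 note: slope of fluorescence scaled to starting intensity during 10 to 20 s after thallium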
DTT redox prof = compounds producing H2O2 with reducing agent – biochemical, NIH compound library profiling, artefact control for MLSCN library redox annotation, primary screen. DTT-dependent redox cycling H2O2, phenol red/HRP absorbance; 100% = 100 µM peroxide control, 0% = buffer. activation, % at 10 µM. 0.03% of 200,000 active. AID 878;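 active = activation of at least 50% relative to the plate's high and low controls in the primary single-dose screen; inactive = activation below 50%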;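 note: compound incubated with DTT at 0.8 mM final as the reducing agent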
ROMK retest = confirmation of human ROMK potassium channel modulators | shares compounds with ROMK mod | normalized thallium flux (F/F0 slope) at 10 µM | 54% of 3,000 active | ROMK thallium flux, fluorescence ratio; active compounds read low | AID 1917;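 active = Flux at 10 µM at least 3 SD below or above vehicle control mean in one or both replicates; inconclusive = no clear call, values can overlap the other calls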
Hits are given with their value. Sampled rows, rich in hits. Any-hit rate of the full collection: about 4.1%.

Screening CCOc1cccc(NC(=O)/C(C#N)=C/c2cccnc2)c1 returned Dynein transport inactive, Cl transport mod inactive and ROMK retest 0.035.
`Clc1ccccc1-c1nnc2sc(-c3ccco3)nn12` gave Autophagy mod inactive, Dynein transport inactive, ROMK mod inactive, Cl transport mod inactive and DTT redox prof inactive.
Screening O=C(Oc1cccnc1)c1ccc(Cl)c(Cl)c1 returned Autophagy mod inactive, Dynein transport inactive, ROMK mod -5.4, Cl transport mod inactive, DTT redox prof inactive and ROMK retest inconclusive.
Cc1cc(CNC(=O)c2cccnc2Cl)c2ccccc2n1 was read as Autophagy mod inactive, Dynein transport inactive, Cl transport mod inactive and DTT redox prof inactive.
`CCC(NC(=O)N(Cc1ccccc1)Cc1ccc2c(c1)OCO2)(C(F)(F)F)C(F)(F)F` gave Autophagy mod inactive, Dynein transport inactive, Cl transport mod inactive, DTT redox prof inactive and ROMK retest inactive.
Screening CC1CCCCC1NC(=O)CN1C(=O)c2cccc(N)c2C1=O (stereo unspecified) returned Autophagy mod inactive, Dynein transport inactive, ROMK mod -3.7, Cl transport mod inactive, DTT redox prof inactive and ROMK retest 0.056.
CC(=O)c1c(C)[nH]c(C(=O)OCCCCN2C(=O)c3ccccc3C2=O)c1C was read as Autophagy mod inactive, Dynein transport inactive, Cl transport mod inactive, DTT redox prof inactive and ROMK retest 0.061.
CCC(C)C(=O)Nc1nccs1 (stereo unspecified) was read as Autophagy mod inactive, Dynein transport inactive, Cl transport mod inactive and DTT redox prof inactive.
`O=C(Cc1ccc(Cl)cc1)Nc1ccc(-c2nnc(-c3ccco3)o2)cc1` gave Autophagy mod inactive, Dynein transport inactive, ROMK mod inactive and DTT redox prof inactive.
Cc1cccc(NC(=O)CCCn2c(=S)[nH]c3ccccc3c2=O)c1 was read as Autophagy mod inactive, Dynein transport inactive, ROMK mod inactive, Cl transport mod inactive and DTT redox prof inactive.
`O=C(NC1CCCCC1)[C@H](CSCc1ccccc1)N1Cc2ccccc2C1=O` gave Autophagy mod inactive, Dynein transport inactive, ROMK mod -3.4, Cl transport mod inactive, DTT redox prof inactive and ROMK retest inconclusive.
Cc1ccc(N=C2NC(=O)/C(=C/c3cn(C)c4ccccc34)S2)cc1C was read as Autophagy mod inactive, Dynein transport inactive, ROMK mod -3.4, Cl transport mod inactive, DTT redox prof inactive and ROMK retest inconclusive.
CCOC(=O)C1=C(c2ccccc2)O/C(=C(\C(=O)OC)C(F)(F)F)S1 was read as Autophagy mod inactive, Dynein transport inactive, ROMK mod inactive and DTT redox prof inactive.
`O=c1[nH]c(=O)n(-c2ccccc2)c2c1C(C(F)(F)F)(C(F)(F)F)N=C(CCC1CCCCC1)N2` gave Autophagy mod inactive, Dynein transport inactive, ROMK mod -3.4, Cl transport mod inactive, DTT redox prof inactive and ROMK retest 0.062.
Cc1oc2cc(O)ccc2c(=O)c1-c1ccccc1 was read as Autophagy mod inactive, Dynein transport inactive, ROMK mod inactive, Cl transport mod inactive and DTT redox prof inactive.
`Cc1c[n+](C)ccc1CC1C([N+](=O)[O-])=C[N-]c2ncnn21` (stereo unspecified) gave Autophagy mod inactive, Dynein transport inactive, ROMK mod inactive, Cl transport mod inactive and DTT redox prof inactive.
Screening N/C(=N\OC(=O)c1ccc(Cl)c(Cl)c1)c1ccccn1 returned Autophagy mod inactive, Dynein transport inactive, Cl transport mod inactive and DTT redox prof inactive.
For CCOC(=O)C1(Cc2ccccc2Cl)CCN(Cc2csc(C(C)=O)c2)CC1 the results were Autophagy mod inactive, Dynein transport inactive, ROMK mod inactive and DTT redox prof inactive.
`O=C1CC(=O)C(n2cncn2)C(c2ccc(Cl)cc2)C1` (stereo unspecified) gave Autophagy mod inactive, Dynein transport inactive, Cl transport mod inactive, DTT redox prof inactive and ROMK retest inactive.
`CC(C(=O)N1CCN(C)CC1)N1C(=O)c2ccccc2C1=O` (stereo unspecified) gave Autophagy mod inactive, Dynein transport inactive, Cl transport mod inactive and DTT redox prof inactive.
`CSc1cccc(NC(=S)NCCCN2CCN(c3ccc(F)cc3)CC2)c1` gave Autophagy mod inactive, Dynein transport inactive, ROMK mod -2.7, Cl transport mod inactive, DTT redox prof inactive and ROMK retest 0.053.
Cc1ccc(-c2nc3ncccc3o2)cc1NC(=S)NC(=O)c1ccco1 was read as Autophagy mod inactive, Dynein transport inactive, ROMK mod inactive, Cl transport mod inactive and DTT redox prof inactive.
O=C1NC2(CCN(Cc3ccccc3)CC2)Oc2ccccc21 was read as Autophagy mod inactive, Dynein transport inactive, ROMK mod inactive, Cl transport mod inactive and DTT redox prof inactive.
Screening COc1ccc(Cn2c(=O)[nH]c3cc(C(=O)N4CCN(Cc5ccccc5)CC4)ccc3c2=O)cc1 returned Autophagy mod inactive, Dynein transport inactive, Cl transport mod inactive, DTT redox prof inactive and ROMK retest inactive.
`OCC(Cc1ccccc1)Nc1c2ccccc2nc2ccccc12` (stereo unspecified) gave Autophagy mod inactive, Dynein transport inactive, ROMK mod -6.4, Cl transport mod inactive, DTT redox prof inactive and ROMK retest 0.041.
Screening N#Cc1cccc(C(c2nnnn2CCc2ccccc2)N2CCN(C3CCCCC3)CC2)c1 (stereo unspecified) returned Autophagy mod inactive, Dynein transport inactive, ROMK mod -3.13, DTT redox prof inactive and ROMK retest 0.0576.
CC(C(=O)O)N1C(=O)c2ccccc2C1=O (stereo unspecified) was read as Autophagy mod inactive, Dynein transport inactive, ROMK mod 2.9, Cl transport mod inactive, DTT redox prof inactive and ROMK retest inactive.
For CC1CCN(c2nc3c(c(=O)[nH]c(=O)n3C)n2Cc2ccccc2)CC1 the results were Autophagy mod inactive, Dynein transport inactive, Cl transport mod inactive and DTT redox prof inactive.
`O=C(c1ccccc1-c1ccccc1)N1CCCCC1` gave Autophagy mod inactive, Dynein transport inactive, ROMK mod inactive, Cl transport mod inactive and DTT redox prof inactive.
Screening CC1=C(C(=O)OCC2CCCO2)C(c2ccsc2)C2=C(CCCC2=O)N1 (stereo unspecified) returned Autophagy mod inactive, Dynein transport inactive, ROMK mod inactive, Cl transport mod inactive and DTT redox prof inactive.
For COc1cccc(CCc2nnc(CCC(=O)NC(C)c3c(C)nn(C)c3C)o2)c1 (stereo unspecified) the results were Autophagy mod inactive, Dynein transport inactive, ROMK mod inactive, Cl transport mod inactive and DTT redox prof inactive.
Screening CC(=O)NC(N(C#N)c1nc(Cl)nc(N(C)C)n1)C(Cl)(Cl)Cl (stereo unspecified) returned Dynein transport inactive, ROMK mod inactive and Cl transport mod inactive.

High-throughput results deposited in PubChem by several laboratories.
